Measurements: ChEMBL document CHEMBL4130378, “Discovery of pentacyclic triterpene 3β-ester derivatives as a new class of cholesterol ester transfer protein inhibitors” (Eur J Med Chem, 2017)

Tests used:
[1] = target: T1, Cholesteryl ester transfer protein (Homo sapiens, UniProt P11597); assay: Inhibition of recombinant human CETP after 3 hrs using fluorescent cholesteryl containing HDL after 3 hrs by fluorescence assay; conditions: read-out: IC50
T1 sequence (P11597 whole entry): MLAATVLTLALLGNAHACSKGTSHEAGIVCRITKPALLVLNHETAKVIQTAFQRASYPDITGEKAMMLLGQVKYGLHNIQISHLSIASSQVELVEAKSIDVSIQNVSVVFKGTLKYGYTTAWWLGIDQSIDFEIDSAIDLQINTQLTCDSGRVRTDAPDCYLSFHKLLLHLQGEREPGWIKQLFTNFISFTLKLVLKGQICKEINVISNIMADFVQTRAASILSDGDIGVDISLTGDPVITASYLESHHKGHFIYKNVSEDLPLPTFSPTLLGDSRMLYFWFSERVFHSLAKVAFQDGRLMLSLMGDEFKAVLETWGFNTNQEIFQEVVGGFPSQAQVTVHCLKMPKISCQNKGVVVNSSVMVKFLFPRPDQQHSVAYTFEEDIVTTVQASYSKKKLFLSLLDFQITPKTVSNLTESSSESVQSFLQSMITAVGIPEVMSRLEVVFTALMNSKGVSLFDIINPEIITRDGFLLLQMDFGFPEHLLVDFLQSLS

[2] = Octanol-water partition coefficient, log P of the compound at pH 7.4 by HPLC based shake flask method; format: physicochemical
Mus musculus [3] = assay: Hypolipidemic activity in transgenic ap2-CETPTg mouse model assessed as reduction in plasma LDL cholesterol levels at 30 mg/kg, po qd for 14 days measured 2 hrs post dose on day 14 by automated lipid analyzer relative to control; format: functional; design: scale not given: the % may be the effect or the level left
Procedure, shortened: (§1)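 ap2-CETPTg mice, which express human CETP in adipose tissue. Oral 30 mg/kg once daily for two weeks in DMSO/cremophor/saline 3:4:93. Retro-orbital blood drawn 2 h after the day-14 dose. HDL-C, LDL-C, TG and TC measured on an automated lipid analyzer, mean ± SD (n ≥ 6), versus control group.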

Cavia porcellus [4] = assay: Antihyperlipidemic activity in high-fat fed guinea pig model assessed as increase in plasma HDL cholesterol level at 30 mg/kg administered via oral gavage as qd for 14 days measured 2 hrs post dose on day 14 relative to control; format: functional
Procedure, shortened: (§2)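 Male guinea pigs, 12 weeks old, fed a high-fat diet (2.5% coconut oil, 0.25% cholesterol) for two weeks. Gavage at 30 mg/kg once daily for two weeks while the diet continued. Plasma taken retro-orbitally 2 h after the day-14 dose. HDL-C, LDL-C, TG and TC reported as mean ± SD (n ≥ 6) versus the untreated high-fat model group.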

Cavia porcellus [5] = assay: Hypolipidemic activity in high-fat fed guinea pig model assessed as reduction in plasma LDL cholesterol levels at 30 mg/kg administered via oral gavage as qd for 14 days measured 2 hrs post dose on day 14 relative to control; format: functional; design: scale not given: the % may be the effect or the level left; procedure, shortened: as §2
Mus musculus [6] = assay: Induction of plasma triglyceride levels in transgenic ap2-CETPTg mouse model at 30 mg/kg, po qd for 14 days measured 2 hrs post dose on day 14 by automated lipid analyzer relative to control; format: ADME, organism-based; conditions: in vivo; procedure, shortened: as §1
Mus musculus [7] = assay: Induction of plasma total cholesterol levels in transgenic ap2-CETPTg mouse model at 30 mg/kg, po qd for 14 days measured 2 hrs post dose on day 14 by automated lipid analyzer relative to control; format: ADME, organism-based; conditions: in vivo; procedure, shortened: as §1

## CC1(C)CC[C@]2(C(=O)O)CC[C@]3(C)C(=CC[C@@H]4[C@@]5(C)CC[C@H](OC(=O)CCC(=O)NCCS(=O)(=O)O)C(C)(C)[C@@H]5CC[C@]43C)[C@@H]2C1
[1]
  IC50: 23.1 µM

## CC1(C)CC[C@]2(C(=O)O)CC[C@]3(C)C(=CC[C@@H]4[C@@]5(C)CC[C@H](OC(=O)CCCCC(=O)O)C(C)(C)[C@@H]5CC[C@]43C)[C@@H]2C1
[1]
  IC50: 7 µM

## CC1(C)CC[C@]2(C(=O)O)CC[C@]3(C)C(=C2C1)CC[C@@H]1[C@@]2(C)CC[C@H](OC(=O)CCCC(=O)O)C(C)(C)[C@@H]2CC[C@]13C
[1]
  IC50: 10.3 µM

## CC1(C)CC[C@]2(C(=O)O)CC[C@]3(C)C(=CC[C@@H]4[C@@]5(C)CC[C@H](OC(=O)CCC(=O)O)C(C)(C)[C@@H]5CC[C@]43C)[C@@H]2C1 [OLEANOLIC ACID 3-O-SUCCINATE]
[1]
  IC50: 4.3 µM

## CCOC(=O)N1c2ccc(C(F)(F)F)cc2[C@@H](N(Cc2cc(C(F)(F)F)cc(C(F)(F)F)c2)C(=O)OC)C[C@H]1CC [TORCETRAPIB]
[2]
  logD: 1.05

## CC1(C)CC[C@]2(C(=O)OCC(=O)O)CC[C@]3(C)C(=CC[C@@H]4[C@@]5(C)CC[C@H](OC(=O)CCCC(=O)O)C(C)(C)[C@@H]5CC[C@]43C)[C@@H]2C1
[1]
  IC50: 38.9 µM

## COc1cc(F)c(C(C)C)cc1-c1ccc(C(F)(F)F)cc1CN1C(=O)O[C@H](c2cc(C(F)(F)F)cc(C(F)(F)F)c2)[C@@H]1C [ANACETRAPIB]
Mus musculus [3]
  Activity: 40.4%
Cavia porcellus [4]
  Activity: 82.2%
Cavia porcellus [5]
  Activity: 30.2%
[2]
  logD: 0.73
Mus musculus [6]
  Activity: 4.7%
Mus musculus [7]
  Activity: 17.8%

## CC1(C)CC[C@]2(C(=O)O)CC[C@]3(C)C(=CC[C@@H]4[C@@]5(C)CC[C@H](OC(=O)CCCC(=O)O)C(C)(C)[C@@H]5CC[C@]43C)[C@@H]2C1
[1]
  IC50: 3.5 µM

## CC1(C)CC[C@]2(C(=O)O)CC[C@]3(C)C(=CC[C@@H]4[C@@]5(C)CC[C@H](OC(=O)CCN6CCOCC6)C(C)(C)[C@@H]5CC[C@]43C)[C@@H]2C1
[1]
  IC50: 68.5 µM
